Measurements: ChEMBL document CHEMBL4000211, “Discovery of novel polycyclic spiro-fused carbocyclicoxindole-based anticancer agents” (Eur J Med Chem, 2017)
The source made the active and inactive calls. The calls are words filed in the database; no cut-off is given here.

Key:
[1] = test system: A2780/Taxol; test: Antiproliferative activity against human A2780T cells after 48 hrs by MTT assay; assay type: functional, cell-based
Summary of the method: (§1)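 Cells seeded at 3×10³/well and grown 24 h, then exposed 48 h to six final concentrations, twofold steps down from 30. MTT (5 mg/mL) was added for 2–4 h at 37 °C. Supernatant was removed, formazan dissolved in DMSO, and OD read at 570 nm. Results are given as IC50, or as percent inhibition where IC50 exceeds the top concentration. At least three runs.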

[2] = test system: A2780S; test: Antiproliferative activity against human A2780S cells at 3.75 uM after 48 hrs by MTT assay relative to control; assay type: functional; summary of the method: as §1
[3] = test system: A2780S; test: Antiproliferative activity against human A2780S cells at 30 uM after 48 hrs by MTT assay relative to control; assay type: functional; summary of the method: as §1
[4] = test system: HCT-116; test: Induction of apoptosis in human HCT116 cells assessed as early apoptotic cells at 7.5 uM after 48 hrs by annexin V-FITC/propidium iodide staining-based flow cytometric method (reference value: 1.6%); assay type: functional
[5] = test system: HCT-116; test: Induction of apoptosis in human HCT116 cells assessed as early apoptotic cells at 12.5 uM after 24 hrs by annexin V-FITC/propidium iodide staining-based flow cytometric method (reference value: 1.9%); assay type: functional
[6] = test system: HCT-116; test: Cell cycle arrest in human HCT116 cells assessed as accumulation at S phase at 10 uM after 24 hrs by propidium iodide staining-based flow cytometric method (reference value: 36.43%); assay type: functional
[7] = test system: HCT-116; test: Induction of apoptosis in human HCT116 cells assessed as late apoptotic cells at 7.5 uM after 24 hrs by annexin V-FITC/propidium iodide staining-based flow cytometric method (reference value: 2.77%); assay type: functional
[8] = test system: HCT-116; test: Cell cycle arrest in human HCT116 cells assessed as accumulation at sub G1 phase at 12.5 uM after 24 hrs by propidium iodide staining-based flow cytometric method (reference value: 1.73%); assay type: functional
[9] = test system: NCI-H1975; test: Antiproliferative activity against human NCI-H1975 cells after 48 hrs by MTT assay; assay type: functional, cell-based; details: NCI-H1975, 48 h; summary of the method: as §1
[10] = test system: HCT-116; test: Induction of apoptosis in human HCT116 cells assessed as early apoptotic cells at 7.5 uM after 24 hrs by annexin V-FITC/propidium iodide staining-based flow cytometric method (reference value: 1.9%); assay type: functional
[11] = test system: HCT-116; test: Antiproliferative activity against human HCT116 cells after 48 hrs by MTT assay; assay type: functional, cell-based; details: HCT-116, 48 h; summary of the method: as §1
[12] = test system: HCT-116; test: Cell cycle arrest in human HCT116 cells assessed as accumulation at sub G1 phase at 10 uM after 48 hrs by propidium iodide staining-based flow cytometric method (reference value: 0.86%); assay type: functional
[13] = test system: HCT-116; test: Cell cycle arrest in human HCT116 cells assessed as accumulation at G1 phase at 7.5 uM after 24 hrs by propidium iodide staining-based flow cytometric method (reference value: 43.79%); assay type: functional
[14] = test system: HCT-116; test: Cell cycle arrest in human HCT116 cells assessed as accumulation at G2 phase at 7.5 uM after 48 hrs by propidium iodide staining-based flow cytometric method (reference value: 31.27%); assay type: functional
[15] = test system: HCT-116; test: Induction of apoptosis in human HCT116 cells assessed as reduction in cell volume at 7.5 to 12.5 uM after 24 hrs by Hoechst 33342 staining-based fluorescence microscopic method; assay type: functional
Summary of the method: (§2)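 HCT116 cells (1×10⁵/well) cultured 24 h, then exposed to 0, 7.5, 10 or 12.5 μM (final) for 24 h. Rinsed in PBS, fixed in 75% ethanol and checked by inverted microscopy. Then stained with Hoechst 33342 (2 μg/mL in PBS) and scored for apoptotic nuclear morphology under fluorescence microscopy.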

[16] = test system: CT26; test: Antiproliferative activity against mouse CT26 cells after 48 hrs by MTT assay; assay type: functional, cell-based; details: CT26, 48 h; summary of the method: as §1
[17] = test system: HCT-116; test: Cell cycle arrest in human HCT116 cells assessed as accumulation at sub G1 phase at 7.5 uM after 24 hrs by propidium iodide staining-based flow cytometric method (reference value: 1.73%); assay type: functional
[18] = test system: HCT-116; test: Cell cycle arrest in human HCT116 cells assessed as accumulation at G2 phase at 10 uM after 24 hrs by propidium iodide staining-based flow cytometric method (reference value: 26.10%); assay type: functional
[19] = test system: HCT-116; test: Induction of apoptosis in human HCT116 cells assessed as viable cells at 12.5 uM after 24 hrs by annexin V-FITC/propidium iodide staining-based flow cytometric method (reference value: 93.48%); assay type: functional; details: HCT-116, 24 h, read-out: Activity
Summary of the method: (§3)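 HCT116 cells seeded at 1×10⁶ cells/mL in 6-well plates for 24 h, then exposed to 0, 7.5, 10 or 12.5 μM for a further 24 h or 48 h. Cells washed twice in PBS, then stained with Annexin V-FITC plus PI (100 μg/mL stock) in binding buffer (10 mM HEPES, pH 7.4, 2.5 mM CaCl₂) for 30 min at room temperature in the dark. Early and late apoptotic fractions gated by flow cytometry.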

[20] = test system: HCT-116; test: Induction of apoptosis in human HCT116 cells assessed as late apoptotic cells at 12.5 uM after 24 hrs by annexin V-FITC/propidium iodide staining-based flow cytometric method (reference value: 2.77%); assay type: functional
[21] = test system: HCT-116; test: Cell cycle arrest in human HCT116 cells assessed as accumulation at sub G1 phase at 10 uM after 24 hrs by propidium iodide staining-based flow cytometric method (reference value: 1.73%); assay type: functional
[22] = test system: A2780S; test: Antiproliferative activity against human A2780S cells at 7.5 uM after 48 hrs by MTT assay relative to control; assay type: functional; summary of the method: as §1
[23] = test system: HCT-116; test: Induction of apoptosis in human HCT116 cells assessed as early apoptotic cells at 10 uM after 48 hrs by annexin V-FITC/propidium iodide staining-based flow cytometric method (reference value: 1.6%); assay type: functional
[24] = test system: HCT-116; test: Induction of apoptosis in human HCT116 cells assessed as necrotic cells at 7.5 uM after 24 hrs by annexin V-FITC/propidium iodide staining-based flow cytometric method (reference value: 1.85%); assay type: functional; summary of the method: as §3
[25] = test system: HCT-116; test: Induction of apoptosis in human HCT116 cells assessed as viable cells at 7.5 uM after 48 hrs by annexin V-FITC/propidium iodide staining-based flow cytometric method (reference value: 95.05%); assay type: functional; details: HCT-116, 48 h, read-out: Activity; summary of the method: as §3
[26] = molecular target: E3 ubiquitin-protein ligase Mdm2 (Homo sapiens) (UniProt Q00987); test: Inhibition of MDM2-mediated p53 degradation in human HCT116 cells assessed as increase in MDM2 levels at 7.5 to 12.5 uM after 24 hrs by Western blot method; assay type: cell-based
Sequence of E3 ubiquitin-protein ligase Mdm2 (Homo sapiens) (Q00987 whole entry, looked up): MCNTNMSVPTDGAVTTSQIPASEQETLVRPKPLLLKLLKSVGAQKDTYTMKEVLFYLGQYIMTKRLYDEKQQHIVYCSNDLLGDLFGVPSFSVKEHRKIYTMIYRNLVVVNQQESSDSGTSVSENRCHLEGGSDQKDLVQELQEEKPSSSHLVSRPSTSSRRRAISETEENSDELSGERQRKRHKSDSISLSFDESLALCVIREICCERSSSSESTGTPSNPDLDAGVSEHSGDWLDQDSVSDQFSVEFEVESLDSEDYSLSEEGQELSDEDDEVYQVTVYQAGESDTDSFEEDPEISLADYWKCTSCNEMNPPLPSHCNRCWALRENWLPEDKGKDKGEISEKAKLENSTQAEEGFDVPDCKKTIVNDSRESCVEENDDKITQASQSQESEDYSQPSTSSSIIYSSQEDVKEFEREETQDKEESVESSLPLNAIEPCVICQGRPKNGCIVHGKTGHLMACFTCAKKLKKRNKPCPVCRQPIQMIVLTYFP
Summary of the method: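 Treated HCT116 cells lysed on ice in RIPA buffer with 1% protease inhibitor cocktail. Lysates cleared at 13000 g for 20 min at 4 °C and protein measured by BCA. Equal protein amounts run on SDS-PAGE, transferred to PVDF and probed with primary then HRP secondary antibodies. Bands detected by enhanced chemiluminescence; 24 h treatment.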

[27] = test system: HCT-116; test: Induction of apoptosis in human HCT116 cells assessed as nuclear fragmentation at 7.5 to 12.5 uM after 24 hrs by Hoechst 33342 staining-based fluorescence microscopic method; assay type: functional, cell-based; summary of the method: as §2
[28] = test system: HCT-116; test: Cell cycle arrest in human HCT116 cells assessed as accumulation at G1 phase at 7.5 uM after 48 hrs by propidium iodide staining-based flow cytometric method (reference value: 40.75%); assay type: functional

What does the source list for `C[C@@H]1Oc2ccc3ccccc3c2[C@@H]2[C@@H]1C=C(C=O)[C@@H](C)[C@]21C(=O)Nc2ccccc21`?
IC50 [1]: 23.4 µM; inhibition at 3.75 µM [2]: 17.7 to 24.1%; inhibition at 30 µM [3]: 83.8 to 85.1%; Activity [4]: 4.18%; Activity [5]: 33.2%; Activity [6]: 7.13%; Activity [7]: 4.71%; Activity [8]: 37.03%; IC50 [9]: 13.7 µM; Activity [10]: 3.78%; IC50 [11]: 8.6 µM; Activity [12]: 32.93%; Activity [13]: 46.1%; Activity [14]: 26.41%; Activity [15]: Active; IC50 [16]: 9.5 µM; Activity [17]: 3.18%; Activity [18]: 21.05%; viability at 12.5 µM [19]: 46.6%; Activity [20]: 17.98%; Activity [21]: 15.92%; inhibition at 7.5 µM [22]: 50 to 58.1%; Activity [23]: 27.48%; Activity [24]: 1.6%; viability at 7.5 µM [25]: 91.7%; inhibition [26]: Active; Activity [27]: Active; Activity [28]: 49.85%
